Active and inactive are the calls of the source.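 The calls were made as follows, unless noted: active = GFP response above 150% of the DMSO level; inconclusive = fewer than 70 events counted for a yeast strain; inactive = the rest.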
Legend:
[1] = hit retest on RPL19A-GFP reporter strain – cell-based, S. cerevisiae, flow cytometry, cherry picks, mother/daughter gates, confirmation (AID 2270;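 active = GFP response below 50% of the DMSO control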); conditions: 3 h, at 10 µM, stronger effect = lower value, 100 = same GFP as DMSO wells
[2] = yeast TOR pathway reporter LAP4-GFP change – cell-based, cherry picks, flow cytometry, mother/daughter gates, confirmation (AID 2271;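 active = GFP response above 150% of the DMSO control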;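 also: ratio of sample to DMSO plate mean so 100% equals DMSO level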); conditions: S. cerevisiae LAP4-GFP strain, 3 h, at 10 µM, stronger effect = higher value, 100 means same as DMSO control
In short: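 Test system: GFP-fusion yeast strain / Amount: 0.2 OD600 cells / Buffer or medium: SC medium / Dosing: 10 µM single dose / Incubation: compound exposure 3 h at 30 °C, end-over-end rotation / Detection: HT flow cytometry, GFP fluorescence channel / Evaluation: median GFP fluorescence as percent of plate-mean DMSO wells / Control set: DMSO-only negative wells, rapamycin 400 ng/mL positive wells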

[3] = TOR pathway reporter MEP2-GFP, retest of hits – S. cerevisiae, flow cytometry GFP, cherry picks, confirmation (AID 2272;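 active = GFP response above 150% of the DMSO control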;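 also: ratio of well signal to plate DMSO mean so 100% equals DMSO level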); conditions: S. cerevisiae MEP2-GFP strain, 3 h, at 10 µM, stronger effect = higher value
[4] = yeast AGP1-GFP fluorescence change, single-dose – cell-based, flow cytometry, S. cerevisiae, cherry picks, confirmation (AID 2273);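 also: median GFP channel fluorescence over the whole cell population gate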; conditions: S. cerevisiae AGP1-GFP strain, 3 h, at 10 µM
[5] = TOR pathway CIT2 reporter hit retest – S. cerevisiae, GFP fusion, cherry picks, mother/daughter gates, confirmation (AID 2274); conditions: S. cerevisiae CIT2-GFP strain, flow cytometry, 3 h, at 10 µM, stronger effect = higher value
[6] = measured here: daughter cell gate
[7] = measured here: mother cell gate
[8] = measured here: daughter cell gate response
[9] = measured here: mother cell gate response

Row | Compound | GFP response vs DMSO [1] | GFP response vs DMSO [1, 6] | GFP response vs DMSO [1, 7] | GFP response relative to DMSO [2] | GFP response relative to DMSO [2, 8] | GFP response relative to DMSO [2, 9] | GFP response vs DMSO [3] | GFP response, % of DMSO [4] | GFP response, % of DMSO [5] | GFP response, % of DMSO [5, 6] | GFP response, % of DMSO [5, 7]
1 | O=C(Nc1cccc(O)c1)c1ccc(Br)cc1 | 96% (inactive) | 97% | 97.2% | 98.8% (inactive) | 96.5% | 100% | 102% (inactive) | 103% (inactive) | 102% (inactive) | 102% | 100%
2 | OCc1ccccc1SSc1ccccc1CO | 101% (inactive) | 99.2% | 98.5% | 149% (inactive) | 137% | 156% | 100% (inactive) | 104% (inactive) | 103% (inactive) | 101% | 99.8%
3 | O=c1oc(/C=C/c2ccc([N+](=O)[O-])s2)nc2ccccc12 | 112% (inactive) | 113% | 108% | 184% (active) | 180% | 189% | 267% (active) | 107% (inactive) | 183% (active) | 180% | 181%
4 | O=C(NCCN1CCOCC1)c1ccc(CS(=O)(=O)Cc2ccccc2F)o1 | 99.6% (inactive) | 100% | 99.7% | 98.6% (inactive) | 99.7% | 98.2% | 103% (inactive) | 104% (inactive) | 110% (inactive) | 108% | 110%
5 | COc1cc(NC(=O)c2cccs2)ccc1NC(=O)c1cc2ccccc2o1 | 97% (inactive) | 96.9% | 98.7% | 96.7% (inactive) | 99.2% | 95.1% | 100% (inactive) | 99.9% (inactive) | 101% (inactive) | 101% | 101%
6 | CCOc1ccccc1NC(=O)c1nc(S(=O)(=O)Cc2ccccc2)ncc1Cl | 97.8% (inactive) | 99.8% | 97.1% | 94.1% (inactive) | 96% | 95.4% | 103% (inactive) | 106% (inactive) | 98.6% (inactive) | 101% | 97.1%
7 | O=C(c1ccccc1F)N1CCN(c2ccccc2)CC1 | 97% (inactive) | 97.9% | 97.6% | 99.2% (inactive) | 101% | 98.3% | 105% (inactive) | 95.2% (inactive) | 98.3% (inactive) | 101% | 98.5%
8 | Cc1cccc(NC(=S)NCC23C=CC(O2)C2C(=O)N(c4ccc(Cl)cc4)C(=O)C23)c1 (stereo unspecified) | 100% (inactive) | 103% | 99.8% | 103% (inactive) | 102% | 104% | 102% (inactive) | 100% (inactive) | 104% (inactive) | 104% | 103%
9 | C=CCn1c(=O)c(C(=O)NCCc2ccccc2)c(O)c2ccccc21 | 98.4% (inactive) | 98.9% | 100% | 90.2% (inactive) | 89.6% | 91.9% | 96.2% (inactive) | 102% (inactive) | 99.7% (inactive) | 99.1% | 101%
10 | NC(=O)C1CCN(C(=S)NCCc2ccccc2)CC1 | 97.3% (inactive) | 99.5% | 97.1% | 91.8% (inactive) | 91.3% | 93.4% | 99.3% (inactive) | 102% (inactive) | 101% (inactive) | 103% | 103%
11 | O=C(O)c1ccc(/C=N/NC(=O)c2ccc(Br)cc2)cc1 | 102% (inactive) | 100% | 102% | 98.2% (inactive) | 95.9% | 98.4% | 101% (inactive) | 99.8% (inactive) | 94.4% (inactive) | 93.8% | 94.4%
12 | C=CCNC(=O)/C(C#N)=C/c1c(N(Cc2ccccc2)Cc2ccccc2)nc2ccccn2c1=O | 98.8% (inactive) | 98.6% | 98.8% | 99.8% (inactive) | 99.7% | 99.2% | 103% (inactive) | 101% (inactive) | 94.7% (inactive) | 96.8% | 94.7%
13 | Cc1nc2ccccc2n2c(O)c(CC(=O)O)cc12 | 98.7% (inactive) | 98.5% | 99.3% | 103% (inactive) | 96.5% | 99.5% | 102% (inactive) | 98.9% (inactive) | 92.1% (inactive) | 96.4% | 85.1%
14 | CCOC(=O)CNc1c(-c2ccc(O)cc2)nc2ccc(Cl)cn12 | 101% (inactive) | 99.8% | 101% | 96.5% (inactive) | 95% | 97.5% | 102% (inactive) | 95.4% (inactive) | 96.4% (inactive) | 96.4% | 95.6%
15 | COc1ccccc1N1C(=O)CC(Sc2ncccc2C(=O)O)C1=O (stereo unspecified) | 100% (inactive) | 98.4% | 100% | 95% (inactive) | 95.6% | 97.2% | 100% (inactive) | 99.2% (inactive) | 100% (inactive) | 99.7% | 99.8%
16 | Cc1cc(=O)n(-c2ccc3ccccc3n2)[nH]1 | 106% (inactive) | 109% | 103% | 115% (inactive) | 120% | 116% | 102% (inactive) | 99.6% (inactive) | 112% (inactive) | 114% | 107%

Row | Compound | GFP response vs DMSO [1] | GFP response vs DMSO [1, 6] | GFP response vs DMSO [1, 7] | GFP response relative to DMSO [2] | GFP response relative to DMSO [2, 8] | GFP response relative to DMSO [2, 9] | GFP response vs DMSO [3] | GFP response, % of DMSO [4] | GFP response, % of DMSO [5] | GFP response, % of DMSO [5, 6] | GFP response, % of DMSO [5, 7]
17 | COc1ccc2c(c1)c(C(C)=O)c(C)n2-c1ccccc1OC | 96.5% (inactive) | 97.8% | 95.4% | 101% (inactive) | 99% | 101% | 101% (inactive) | 107% (inactive) | 103% (inactive) | 101% | 103%
18 | CCOc1ccccc1/C=C/C(=O)c1ccc(Cl)cc1 | 98.2% (inactive) | 97.1% | 98.5% | 99.2% (inactive) | 99.2% | 97.2% | 98.3% (inactive) | 102% (inactive) | 103% (inactive) | 103% | 102%
19 | Cc1ccc(-c2csc(NC(=O)c3cccs3)n2)cc1 | 98.8% (inactive) | 93.9% | 99.6% | 105% (inactive) | 99.1% | 107% | 112% (inactive) | 98% (inactive) | 94.4% (inactive) | 90.2% | 94.4%
20 | Cc1ccc(N2C(=O)c3ccccc3NC2c2ccccc2O)cc1 (stereo unspecified) | 97.2% (inactive) | 98.1% | 98.4% | 97.9% (inactive) | 96% | 96.1% | 109% (inactive) | 96.6% (inactive) | 103% (inactive) | 105% | 103%
21 | Cc1ccc2nc(/C(C#N)=C/c3ccc(O)c(O)c3)[nH]c2c1 | 103% (inactive) | 102% | 105% | 123% (inactive) | 110% | 133% | 230% (active) | 102% (inactive) | 128% (inactive) | 114% | 140%
22 | O=C(Nc1ccccc1C(F)(F)F)c1cc(-c2ccc(O)cc2)on1 | 98.8% (inactive) | 97% | 99.2% | 108% (inactive) | 102% | 108% | 102% (inactive) | 94% (inactive) | 101% (inactive) | 98.3% | 98%
23 | CCCc1[nH]nc2c1C(c1ccc(OCCN3CCOCC3)c(OCC)c1)C(C#N)=C(N)O2 (stereo unspecified) | 98.4% (inactive) | 98.4% | 98.9% | 90.2% (inactive) | 95.6% | 91.1% | 97.8% (inactive) | 97.8% (inactive) | 107% (inactive) | 105% | 108%
24 | CCN(CC)N=Nc1[nH]nc2nc(C)cc(C)c12 | 127% (inactive) | 103% | 118% | 120% (inactive) | 102% | 116% | 137% (inactive) | 120% (inactive) | 133% (inactive) | 123% | 134%
25 | O=C(Nc1cc(Sc2ccccn2)cc([N+](=O)[O-])c1)c1ccc([N+](=O)[O-])cc1 | 97.8% (inactive) | 98.4% | 96.9% | 98.9% (inactive) | 101% | 98.4% | 110% (inactive) | 104% (inactive) | 107% (inactive) | 106% | 106%
26 | Cc1cccn2c(=O)c(/C=C(\C#N)C(=O)NCc3ccccc3)c(N3CCC(C(N)=O)CC3)nc12 | 98.7% (inactive) | 99% | 97.5% | 101% (inactive) | 102% | 101% | 101% (inactive) | 104% (inactive) | 101% (inactive) | 103% | 103%
27 | O=C1CC(Sc2ncccn2)C(=O)N1c1ccccc1C(F)(F)F (stereo unspecified) | 100% (inactive) | 100% | 100% | 98.7% (inactive) | 102% | 99.3% | 100% (inactive) | 98.9% (inactive) | 96.5% (inactive) | 96.5% | 97.7%
28 | COc1cc(N2C(=O)C=CC2=O)c(OC)cc1Cl | 85.7% (inactive) | 90% | 75% | 303% (active) | 211% | 272% | 133% (inactive) | 108% (inactive) | 90% (inactive) | 96.5% | 79.4%
29 | CCCn1nc(C(=O)OCC(=O)c2ccc3c(c2)NC(=O)CO3)c2ccccc2c1=O | 97.2% (inactive) | 96.6% | 96.5% | 98.2% (inactive) | 97.5% | 98.4% | 105% (inactive) | 96.3% (inactive) | 100% (inactive) | 97.4% | 101%
30 | COc1ccc(CC2=CC(=O)c3ccccc3C2=O)cc1 | 99.7% (inactive) | 99.3% | 99.3% | 101% (inactive) | 99.3% | 102% | 104% (inactive) | 94.5% (inactive) | 96.4% (inactive) | 96.4% | 94.5%
31 | COc1cc(-c2nc3ccccn3c2NCC2CCCO2)ccc1O (stereo unspecified) | 102% (inactive) | 106% | 102% | 93% (inactive) | 95% | 88.7% | 106% (inactive) | 103% (inactive) | 106% (inactive) | 108% | 104%

Reference: PubChem BioAssay
